Test results: ChEMBL document CHEMBL1926569, “Novel (E)-1-(4-methyl-2-(alkylamino)thiazol-5-yl)-3-arylprop-2-en-1-ones as potent antimicrobial agents” (2011)
In brackets after ≈: the same amount, converted by molar mass.

Columns and labels:
Enterococcus faecalis [1] = test: Antibacterial activity against Enterococcus faecalis isolated from human incubated for 24 hrs followed by serial sub-cultivation for 24 hrs by microdilution; assay type: functional
Outline: (§1)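 MBC: after the 24 h LB broth microdilution (1.0 × 10⁴ CFU per well, 160 rpm), wells were serially sub-cultured into fresh broth plates and incubated a further 24 h. MBC is the lowest concentration with no visible growth, taken as 99.5% killing of the original inoculum. Duplicate, repeated three times.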

Pseudomonas aeruginosa [2] = test: Ratio of ampicillin MIC to compound MIC for Pseudomonas aeruginosa ATCC 27853; assay type: functional
Talaromyces funiculosus [3] = test: Antifungal activity against Penicillium funiculosum ATCC 36839 after 72 hrs by serial dilution technique; assay type: functional; conditions: ATCC 36839, 72 h
Outline: (§2)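 Modified microdilution in 96-well plates. Fungi were kept on malt agar at 4 °C. Spores were washed off in sterile 0.85% saline with 0.1% Tween 80. Compounds were dissolved at 1 mg/ml in 5% DMSO with 0.1% Tween 80 and added to malt broth with inoculum. Plates were shaken at 160 rpm for 72 h at 28 °C. Duplicate, repeated three times.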

Aspergillus fumigatus [4] = test: Ratio of ketoconazole to compound for Aspergillus fumigatus isolated from human; assay type: functional
Penicillium ochrochloron [5] = test: Antifungal activity against Penicillium ochrochloron ATCC 9112 after 72 hrs by serial dilution technique; assay type: functional; conditions: ATCC 9112, 72 h; outline: as §2
Aspergillus ochraceus [6] = test: Antifungal activity against Aspergillus ochraceus ATCC 12066 after 72 hrs by serial dilution technique; assay type: functional; conditions: ATCC 12066, 72 h; outline: as §2
Candida albicans [7] = test: Antifungal activity against Candida albicans isolated from human incubated for 72 hrs followed by serial sub-cultivation for 72 hrs by serial dilution technique; assay type: functional
Outline: (§3)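 MFC: material from 72 h malt broth microdilution wells was serially sub-cultured into fresh broth plates and incubated a further 72 h at 28 °C. Fungicidal concentration is taken from growth after sub-culture. Duplicate, repeated three times.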

Candida albicans [8] = test: Ratio of ketoconazole to compound for Candida albicans isolated from human; assay type: functional
Talaromyces funiculosus [9] = test: Antifungal activity against Penicillium funiculosum ATCC 36839 incubated for 72 hrs followed by serial sub-cultivation for 72 hrs by serial dilution technique; assay type: functional; conditions: ATCC 36839, 72 h; outline: as §3
Micrococcus flavus [10] = test: Antibacterial activity against Micrococcus flavus ATCC 10240 incubated for 24 hrs followed by serial sub-cultivation for 24 hrs by microdilution; assay type: functional; conditions: ATCC 10240, 24 h; outline: as §1
Aspergillus ochraceus [11] = test: Antifungal activity against Aspergillus ochraceus after 72 hrs by serial dilution technique
Pseudomonas aeruginosa [12] = test: Antibacterial activity against Pseudomonas aeruginosa ATCC 27853 after 24 hrs by microdilution method; assay type: functional; conditions: ATCC 27853, 24 h
Outline: (§4)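 Broth microdilution in 96-well plates. Bacterial suspensions were adjusted in sterile saline to 1.0 × 10⁵ CFU/ml, prepared daily and kept at 4 °C. Compound was added to LB broth with 1.0 × 10⁴ CFU per well and shaken at 160 rpm for 24 h at […] (so in the source). MIC is the lowest concentration with no visible growth under a binocular microscope. OD655 was also read. Duplicate, repeated three times.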

Aspergillus niger [13] = test: Ratio of bifonazole to compound for Aspergillus niger ATCC 6275; assay type: functional
Salmonella typhimurium [14] = test: Antibacterial activity against Salmonella Typhimurium ATCC 13311 incubated for 24 hrs followed by serial sub-cultivation for 24 hrs by microdilution; assay type: functional, Salmonella enterica subsp. enterica serovar Typhimurium; conditions: Salmonella enterica, ATCC 13311, 24 h; outline: as §1
Aspergillus niger [15] = test: Antifungal activity against Aspergillus niger ATCC 6275 after 72 hrs by serial dilution technique; assay type: functional; conditions: ATCC 6275, 72 h; outline: as §2
Salmonella typhimurium [16] = test: Antibacterial activity against Salmonella Typhimurium ATCC 13311 after 24 hrs by microdilution method; assay type: functional, Salmonella enterica subsp. enterica serovar Typhimurium; conditions: Salmonella enterica, ATCC 13311, 24 h; outline: as §4
Micrococcus flavus [17] = test: Antibacterial activity against Micrococcus flavus ATCC 10240 after 24 hrs by microdilution method; assay type: functional; conditions: ATCC 10240, 24 h; outline: as §4
Penicillium ochrochloron [18] = test: Antifungal activity against Penicillium ochrochloron ATCC 9112 incubated for 72 hrs followed by serial sub-cultivation for 72 hrs by serial dilution technique; assay type: functional; conditions: ATCC 9112, 72 h; outline: as §3
Aspergillus fumigatus [19] = test: Antifungal activity against Aspergillus fumigatus isolated from human incubated for 72 hrs followed by serial sub-cultivation for 72 hrs by serial dilution technique; assay type: functional; outline: as §3
Talaromyces funiculosus [20] = test: Ratio of bifonazole to compound for Penicillium funiculosum ATCC 36839; assay type: functional
Aspergillus ochraceus [21] = test: Antifungal activity against Aspergillus ochraceus ATCC 12066 incubated for 72 hrs followed by serial sub-cultivation for 72 hrs by serial dilution technique; assay type: functional; conditions: ATCC 12066, 72 h; outline: as §3
Aspergillus flavus [22] = test: Antifungal activity against Aspergillus flavus ATCC 9643 after 72 hrs by serial dilution technique; assay type: functional; conditions: ATCC 9643, 72 h; outline: as §2
Bacillus cereus [23] = test: Antibacterial activity against clinical isolate of Bacillus cereus after 24 hrs by microdilution method; assay type: functional; outline: as §4
Penicillium ochrochloron [24] = test: Ratio of bifonazole to compound for Penicillium ochrochloron ATCC 9112; assay type: functional
Trichoderma viride [25] = test: Antifungal activity against Trichoderma viride IAM 5061 after 72 hrs by serial dilution technique; assay type: functional; conditions: IAM 5061, 72 h; outline: as §2
Aspergillus ochraceus [26] = test: Ratio of bifonazole to compound for Aspergillus ochraceus ATCC 12066; assay type: functional
Escherichia coli [27] = test: Antibacterial activity against Escherichia coli ATCC 35210 incubated for 24 hrs followed by serial sub-cultivation for 24 hrs by microdilution; assay type: functional; conditions: ATCC 35210, 24 h; outline: as §1
Staphylococcus aureus [28] = test: Antibacterial activity against Staphylococcus aureus ATCC 6538 incubated for 24 hrs followed by serial sub-cultivation for 24 hrs by microdilution method; assay type: functional; conditions: ATCC 6538, 24 h; outline: as §1
Listeria monocytogenes [29] = test: Antibacterial activity against Listeria monocytogenes NCTC 7973 incubated for 24 hrs followed by serial sub-cultivation for 24 hrs by microdilution; assay type: functional; conditions: NCTC 7973, 24 h; outline: as §1
Candida albicans [30] = test: Ratio of bifonazole to compound for Candida albicans isolated from human; assay type: functional
Pseudomonas aeruginosa [31] = test: Antibacterial activity against Pseudomonas aeruginosa ATCC 27853 incubated for 24 hrs followed by serial sub-cultivation for 24 hrs by microdilution; assay type: functional; conditions: ATCC 27853, 24 h; outline: as §1
Aspergillus flavus [32] = test: Antifungal activity against Aspergillus flavus ATCC 9643 incubated for 72 hrs followed by serial sub-cultivation for 72 hrs by serial dilution technique; assay type: functional; conditions: ATCC 9643, 72 h; outline: as §3
Aspergillus ochraceus [33] = test: Ratio of ketoconazole to compound for Aspergillus ochraceus ATCC 12066; assay type: functional
Candida albicans [34] = test: Antifungal activity against Candida albicans isolated from human after 72 hrs by serial dilution technique; assay type: functional; outline: as §2
Bacillus cereus [35] = test: Antibacterial activity against clinical isolate of Bacillus cereus incubated for 24 hrs followed by serial sub-cultivation for 24 hrs by microdilution; assay type: functional; outline: as §1
Listeria monocytogenes [36] = test: Antibacterial activity against Listeria monocytogenes NCTC 7973 after 24 hrs by microdilution method; assay type: functional; conditions: NCTC 7973, 24 h; outline: as §4
Penicillium ochrochloron [37] = test: Ratio of ketoconazole to compound for Penicillium ochrochloron ATCC 9112; assay type: functional
Trichoderma viride [38] = test: Antifungal activity against Trichoderma viride IAM 5061 incubated for 72 hrs followed by serial sub-cultivation for 72 hrs by serial dilution technique; assay type: functional; conditions: IAM 5061, 72 h; outline: as §3
Trichoderma viride [39] = test: Ratio of bifonazole to compound for Trichoderma viride IAM 5061; assay type: functional
Staphylococcus aureus [40] = test: Antibacterial activity against Staphylococcus aureus ATCC 6538 after 24 hrs by microdilution method; assay type: functional; conditions: ATCC 6538, 24 h; outline: as §4
Aspergillus niger [41] = test: Antifungal activity against Aspergillus niger ATCC 6275 incubated for 72 hrs followed by serial sub-cultivation for 72 hrs by serial dilution technique; assay type: functional; conditions: ATCC 6275, 72 h; outline: as §3
Escherichia coli [42] = test: Antibacterial activity against Escherichia coli ATCC 35210 after 24 hrs by microdilution method; assay type: functional; conditions: ATCC 35210, 24 h; outline: as §4
Enterococcus faecalis [43] = test: Antibacterial activity against Enterococcus faecalis isolated from human after 24 hrs by microdilution method; assay type: functional; outline: as §4

CCNc1nc(C)c(C(=O)/C=C/c2ccccc2)s1
MBC (Enterococcus faecalis [1]): 73.5 µM (≈ 20 µg/mL)
Ratio (Pseudomonas aeruginosa [2]): 10
MIC (Talaromyces funiculosus [3]): 36.8 µM (≈ 10 µg/mL)
Ratio (Aspergillus fumigatus [4]): 10
MIC (Penicillium ochrochloron [5]): 36.8 µM (≈ 10 µg/mL)
MIC (Aspergillus ochraceus [6]): 73.5 µM (≈ 20 µg/mL)
MFC (Candida albicans [7]): 73.5 µM (≈ 20 µg/mL)
Ratio (Candida albicans [8]): 10
MFC (Talaromyces funiculosus [9]): 73.5 µM (≈ 20 µg/mL)
MBC (Micrococcus flavus [10]): 110 µM (≈ 30 µg/mL)
MIC (Aspergillus ochraceus [11]): 36.8 µM (≈ 10 µg/mL)
MIC (Pseudomonas aeruginosa [12]): 73.5 µM (≈ 20 µg/mL)
Ratio (Aspergillus niger [13]): 10
MBC (Salmonella typhimurium [14]): 91.9 µM (≈ 25 µg/mL)
MIC (Aspergillus niger [15]): 55.1 µM (≈ 15 µg/mL)
MIC (Salmonella typhimurium [16]): 36.8 µM (≈ 10 µg/mL)
MIC (Micrococcus flavus [17]): 91.9 µM (≈ 25 µg/mL)
MFC (Penicillium ochrochloron [18]): 73.5 µM (≈ 20 µg/mL)
MFC (Aspergillus fumigatus [19]): 73.5 µM (≈ 20 µg/mL)
Ratio (Talaromyces funiculosus [20]): 10
MFC (Aspergillus ochraceus [21]): 91.9 µM (≈ 25 µg/mL)
MIC (Aspergillus flavus [22]): 73.5 µM (≈ 20 µg/mL)
MIC (Bacillus cereus [23]): 73.5 µM (≈ 20 µg/mL)
Ratio (Penicillium ochrochloron [24]): 10
MIC (Trichoderma viride [25]): 36.8 µM (≈ 10 µg/mL)
Ratio (Aspergillus ochraceus [26]): 10
MBC (Escherichia coli [27]): 110 µM (≈ 30 µg/mL)
MBC (Staphylococcus aureus [28]): 110 µM (≈ 30 µg/mL)
MBC (Listeria monocytogenes [29]): 110 µM (≈ 30 µg/mL)
Ratio (Candida albicans [30]): 10
MBC (Pseudomonas aeruginosa [31]): 73.5 µM (≈ 20 µg/mL)
MFC (Aspergillus flavus [32]): 91.9 µM (≈ 25 µg/mL)
Ratio (Aspergillus ochraceus [33]): 10
MIC (Candida albicans [34]): 36.8 µM (≈ 10 µg/mL)
MBC (Bacillus cereus [35]): 73.5 µM (≈ 20 µg/mL)
MIC (Listeria monocytogenes [36]): 110 µM (≈ 30 µg/mL)
Ratio (Penicillium ochrochloron [37]): 10
MFC (Trichoderma viride [38]): 73.5 µM (≈ 20 µg/mL)
Ratio (Trichoderma viride [39]): 10
MIC (Staphylococcus aureus [40]): 73.5 µM (≈ 20 µg/mL)
MFC (Aspergillus niger [41]): 73.5 µM (≈ 20 µg/mL)
MIC (Escherichia coli [42]): 73.5 µM (≈ 20 µg/mL)
MIC (Enterococcus faecalis [43]): 55.1 µM (≈ 15 µg/mL)
